For one data set, the system named is aldehyde oxidase. Description: Activity of guinea pig cytosolic aldehyde oxidase. The note with it: cytosol (aldehyde oxidase).
A short description of data set [1]: Cmax in Hartley guinea pig at 5 mg/kg, po. The note with it: in vivo. More on the design: dose 5 mg/kg, route oral. It is filed as ADME, organism-based, Cavia porcellus. Summed up:
(§1)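 A 1:1 deuterio/proto mixture, ~10 mg/kg total (5 mg/kg per isotopic form), was given orally in water or as an IV bolus via the jugular vein in saline. Animals were male Hartley guinea pigs (325–350 g) or male Sprague-Dawley rats (250–300 g). Carotid blood was sampled from 10 min to 6 h, and plasma was analysed by LC-MS/MS MRM. AUC and t1/2 were calculated between the first and last measured points.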

Data set [2] can be described thus: AUC in Sprague-Dawley rat at 5 mg/kg, iv. The arrangement: dose 5 mg/kg, route intravenous. The note with it: plasma. Format: ADME, organism-based. Summed up:
as §1

Data set [3] can be described thus: AUC in Hartley guinea pig at 5 mg/kg, iv. Format: ADME, organism-based, Cavia porcellus. The arrangement: dose 5 mg/kg, route intravenous. The note with it: plasma. The essentials: as §1
The nature of data set [4]: AUC in Hartley guinea pig at 5 mg/kg, po. Format: ADME, organism-based, Cavia porcellus. The arrangement: dose 5 mg/kg, route oral. The note with it: plasma. The essentials:
as §1

The nature of data set [5]: AUC in Sprague-Dawley rat at 5 mg/kg, po. It is filed as ADME, organism-based. The arrangement: dose 5 mg/kg, route oral. The note with it: plasma. Summed up: as §1
Data set [6] is described as follows: Cmax in Sprague-Dawley rat at 5 mg/kg, po. The arrangement: dose 5 mg/kg, route oral. Format: ADME, organism-based. The note with it: in vivo. Summed up:
as §1

Data set [7] is described as follows: AUC in Sprague-Dawley rat at 1 mg/kg, iv. Particulars: plasma. More on the design: dose 1 mg/kg, route intravenous. Format: ADME, organism-based. The essentials: (§2)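 Male Hartley guinea pigs (325–350 g) or male Sprague-Dawley rats (250–300 g) received a 1:1 deuterio/proto mixture. Oral dose was ~5 mg/kg total (2.5 mg/kg per isotopomer) in water; IV bolus via the jugular vein was ~2 mg/kg total (1 mg/kg per isotopomer) in saline. Carotid blood was drawn between 10 min and 6 h, and plasma was assayed by LC-MS/MS. AUC and t1/2 cover only the first to last measured time points.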

A short description of data set [8]: Half life in Hartley guinea pig at 2.5 mg/kg, po. It is filed as ADME, organism-based, Cavia porcellus. More on the design: dose 2.5 mg/kg, route oral. Particulars: in vivo. Summed up:
as §2

Data set [9] is described as follows: Half life in Sprague-Dawley rat at 2.5 mg/kg, po. It is filed as ADME, organism-based. The arrangement: dose 2.5 mg/kg, route oral. Particulars: in vivo. The essentials:
as §2

The nature of data set [10]: AUC in Hartley guinea pig at 1 mg/kg, iv. The arrangement: dose 1 mg/kg, route intravenous. Format: ADME, organism-based, Cavia porcellus. The note with it: plasma. The essentials:
as §2

Data set [11] can be described thus: Half life in Sprague-Dawley rat at 1 mg/kg, iv. The note with it: in vivo. More on the design: dose 1 mg/kg, route intravenous. Format: ADME, organism-based. The essentials: as §2
A short description of data set [12]: AUC in Sprague-Dawley rat at 2.5 mg/kg, po. More on the design: dose 2.5 mg/kg, route oral. Particulars: plasma. Format: ADME, organism-based. Summed up: as §2
The nature of data set [13]: AUC in Hartley guinea pig at 2.5 mg/kg, po. Format: ADME, organism-based, Cavia porcellus. More on the design: dose 2.5 mg/kg, route oral. The note with it: plasma. The essentials:
as §2

The nature of data set [14]: Cmax in Sprague-Dawley rat at 2.5 mg/kg, po. Format: ADME, organism-based. More on the design: dose 2.5 mg/kg, route oral. Particulars: in vivo. The essentials:
as §2

Data set [15] is described as follows: Half life in Hartley guinea pig at 1 mg/kg, iv. Format: ADME, organism-based, Cavia porcellus. More on the design: dose 1 mg/kg, route intravenous. The note with it: in vivo. Summed up: as §2
Data set [16] can be described thus: Cmax in Hartley guinea pig at 2.5 mg/kg, po. Format: ADME, organism-based, Cavia porcellus. More on the design: dose 2.5 mg/kg, route oral. Particulars: in vivo. The essentials:
as §2

The Km is the substrate concentration at which the rate is half of its maximum. Turning to `c1ccc2ncccc2c1` [QUINOLINE], in the data set with aldehyde oxidase, the Km was 212 µM.

The term Cmax denotes the highest concentration seen after dosing. Usually AUC stands for concentration integrated over time. Lower therefore signals low exposure. With `[2H]c1nnc(N2CCC(OC(=O)NCC)CC2)c2cc(OC)c(OC)cc12`, the results for the Cmax in [1] and in data set [6] were 161 ng/mL and 1770 ng/mL, respectively. The AUC in data set [2] was found to be 1270 ng·h/mL; in data set [3], 206 ng·h/mL; in data set [4], 96 ng·h/mL; in data set [5], 3720 ng·h/mL.

As to `CCNC(=O)OC1CCN(c2nncc3cc(OC)c(OC)cc23)CC1` [CARBAZERAN], the values for the Cmax in data set [1] and in [6] were 9.8 ng/mL and 1150 ng/mL, respectively. Also, the AUC in data set [2] worked out at 509 ng·h/mL; in [3] it was 35.6 ng·h/mL; in data set [4], 4.25 ng·h/mL; in data set [5], 1630 ng·h/mL.

As usually defined, the half-life is the time in which the quantity being followed falls by half. Low values mean fast loss, high ones slow loss. In the case of `N=C(N)NC(=O)c1cnn(-c2cccc3ncccc23)c1C1CC1` [ZONIPORIDE], the AUC is 74.4 ng·h/mL in [7], 23.2 ng·h/mL in data set [10], 19.7 ng·h/mL in data set [12] and 22.2 ng·h/mL in [13]. Also, the half-life was 30 min in data set [8], 18 min in data set [9], 24 min in [11] and 30 min in [15]. Moreover, the Cmax in data set [14] turned out to be 24.7 ng/mL; in [16] it was 26.5 ng/mL.

For `[2H]c1ccc2ccccc2n1`, in the data set on aldehyde oxidase, the Km turned out to be 193 µM.

Turning to `[2H]c1ccc2c(-n3ncc(C(=O)NC(=N)N)c3C3CC3)cccc2n1`, the AUC in data set [7] was determined as 77.4 ng·h/mL; in [10] it was 40.7 ng·h/mL; in data set [12] it was 12.7 ng·h/mL; in data set [13], 25.7 ng·h/mL. For the same compound, the half-life in [8] was 30 min; in data set [9], 18 min; in [11] it was 30 min; in data set [15], 30 min. For the same compound, the highest concentration (Cmax) came to 18.4 ng/mL in [14] and 23.3 ng/mL in data set [16].

The values above are taken from ChEMBL document CHEMBL3525996, “Deuterium isotope effects on drug pharmacokinetics. I. System-dependent effects of specific deuteration with aldehyde oxidase cleared drugs” (Drug Metab Dispos, 2012).
